Bioassay records as filed in PubChem BioAssay.
SENP1 inh – human SENP1 catalytic domain inhibitors, primary screen, biochemical, FRET, uHTS. Sentrin-specific protease 1 (Homo sapiens), Q9P0U3. hit rate 0.21% among 360,000. recombinant SENP1 catalytic domain, CyPet-SUMO1-YPet FRET cleavage. inhibition, % at 10 µM;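 active = inhibition at least 30% at 10 µM, raw YFP signal under a set limit, fluorescence ratio 0.5 to 1.5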
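Material – human SENP1 catalytic domain · Input – SENP1 enzyme, 20 pM final · Compound dosing – single concentration of 10 µM compound, 0.5% DMSO final · Timing – enzyme reaction for 50 min at room temperature, dark · Measured by – FRET fluorescence in CFP and YFP emission channels · Control set – no-enzyme wells low, DMSO-plus-enzyme wells high control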
MPTP block – mitochondrial permeability transition pore inhibitors, primary screen, biochemical, isolated mouse mitochondria, absorbance. Ca2+ swelling absorbance, 30 min. inhibition, % at 10 µM. hit rate 1.4% among 360,000. AID 602449, 2012;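 active = inhibition of 50% or more, scaled per plate between neutral and stimulator controls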
NR3A LBD binder – binders of NR3A ligand-binding domain, primary screen, biophysical, differential scanning fluorimetry, uHTS. Glutamate receptor ionotropic, NMDA 3A (GRIN3A) ligand-binding domain. NR3A LBD differential scanning fluorimetry, Tm shift; 0% = protein alone, 100% = glycine-bound protein. AID 1259313, 2017. hit rate 2.5% among 340,000. Tm shift relative to glycine control, % at 25 µM;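 active = melting temperature shift of at least 10% of the positive control shift, at one fixed dose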
EBI2 block – EBI2 receptor antagonists, beta-arrestin recruitment, primary screen, cell-based, luminescence, 7a,25-OHC stimulation, uHTS | G-protein coupled receptor 183 (Homo sapiens), P32249 | 7a,25-OHC stimulated | inhibition, % at 5 µM | hit rate 0.81% among 360,000; in the data active = inhibition above about 38%;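 also: enzyme fragment complementation signal reports receptor beta-arrestin coupling in cells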
Target sequence (P32249 whole entry, looked up, the tested form may be a part): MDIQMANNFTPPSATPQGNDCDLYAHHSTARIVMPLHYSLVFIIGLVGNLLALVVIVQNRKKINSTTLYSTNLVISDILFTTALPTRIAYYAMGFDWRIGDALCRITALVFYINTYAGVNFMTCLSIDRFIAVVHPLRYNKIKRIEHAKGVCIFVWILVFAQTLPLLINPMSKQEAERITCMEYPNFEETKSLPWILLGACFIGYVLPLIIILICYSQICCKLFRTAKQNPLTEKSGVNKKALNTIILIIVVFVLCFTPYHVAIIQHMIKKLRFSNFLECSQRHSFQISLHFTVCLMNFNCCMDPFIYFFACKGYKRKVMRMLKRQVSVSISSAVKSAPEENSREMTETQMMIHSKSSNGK
EBI2 conf – EBI2 antagonist hit retest, beta-arrestin, confirmation, cell-based, single concentration, luminescence, 7a,25-OHC stimulation. hit rate 29% among 2,400. 7a,25-OHC antagonism. inhibition, % at 5 µM. shares compounds with EBI2 block;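 active = inhibition of at least 50%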
EBI2 agonist – EBI2 agonist activity of antagonist hits, confirmation, counter-screen for EBI2 antagonist project, cell-based, single concentration, agonist mode, luminescence; shares compounds with EBI2 block; EBI2-expressing cells, 60 min; 0% vehicle, 100% 7α,25-dihydroxycholesterol control; 2,400 tested, under 10 active; activation, % at 5 µM;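 active = activation of at least 50%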
bGal cs – E. coli beta-galactosidase enzyme inhibition, confirmation, counter-screen for EBI2 antagonist project, biochemical, luminescence, single concentration; shares compounds with EBI2 block; purified beta-galactosidase, luminescent Galacton Star, 15 min; inhibition, % at 5 µM; hit rate 1% among 2,400;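 active = replicate-average signal at least 3 plate SD below neutral wells, shown as high inhibition, flagging enzyme-inhibiting false positives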;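 also: higher means stronger loss of beta-gal luminescence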
Each line names hits and unclear results; the compound was inactive in the other large screens (follow-up assays come after a bar, where shown). This is a sample that favours compounds with a hit; in the whole collection about 4.4% have one here.

CCOC(=O)C1=CCN(S(=O)(=O)c2ccccc2C)C1c1cccc(Br)c1 (centres undefined)	EBI2 block 67 (no result: NR3A LBD binder) | EBI2 conf inactive | EBI2 agonist inactive | bGal cs inactive
CC(=O)Nc1cc(-c2ccc(CO)cc2)cn2c(-c3cccc(C(F)(F)F)c3)cnc12	EBI2 block 46 (no result: NR3A LBD binder) | EBI2 conf inactive | EBI2 agonist inactive | bGal cs inactive
CCCc1c(C(=O)N/N=C/c2ccc(OCc3ccccc3)cc2)nnn1-c1nonc1N	none (no result: NR3A LBD binder)
Cc1cccc(NC(=O)Cn2cnc3c(oc4nc5c(cc43)COC(C)(C)C5)c2=O)c1	none
CCOc1ccc(NC(=O)CSc2ncc(-c3ccc(F)cc3)n2Cc2ccco2)cc1	none
N#Cc1c(Nc2ccccc2)c(/C=N/N=C/c2ccccc2)c[nH]c1=O	EBI2 block 96 | EBI2 conf 85 | EBI2 agonist inactive | bGal cs inactive
COc1ccc(NC(=O)c2ccc3c(c2)C(=O)N(Cc2cccnc2)C3=O)cc1	EBI2 block 53 | EBI2 conf inactive | EBI2 agonist inactive | bGal cs inactive
Cc1cc(C)c(S(=O)(=O)N2CCN(C(=O)C3COc4ccccc4O3)CC2)c(C)c1 (centres undefined)	EBI2 block 88 | EBI2 conf 71 | EBI2 agonist inactive | bGal cs inactive
CCOc1cc(C(=O)OCc2cc(=O)n3c(C)csc3n2)ccc1OC	none
Cc1ccc2c(c1)C(CCN)C(=O)N2Cc1ccccc1 (centres undefined)	EBI2 block 52 | EBI2 conf inactive | EBI2 agonist inactive | bGal cs 46
Clc1cccc(Nc2nc(-c3cccnc3)cs2)c1	NR3A LBD binder 27, EBI2 block 48 | EBI2 conf 53 | EBI2 agonist inactive | bGal cs inactive
NNC(=O)Cn1nc2n(c1=O)-c1ccccc1SC2	none
O=C(NNc1ccccc1)c1ccccc1	none
CS(=O)(=O)N(CC(=O)N1CCN(c2ccccc2F)CC1)c1cc(C(F)(F)F)ccc1Cl	EBI2 block 65 | EBI2 conf inactive | EBI2 agonist inactive | bGal cs inactive
CCC1(c2ccc(F)cc2)NC(=O)N(CC(=O)Nc2ccc(N3CCCCC3)cc2)C1=O (centres undefined)	none
O=C(Cc1ccccc1F)Nc1ccc(SC(F)F)cc1	none
Cc1nc(N2CCC(C)CC2)c2c(C)c(C(=O)Nc3ccccc3C(F)(F)F)sc2n1	EBI2 block 45 | EBI2 conf inactive | EBI2 agonist inactive | bGal cs inactive
Cc1nc(N2CCN(C(=O)COc3ccccc3)CC2)c2c(C)c(C)sc2n1	EBI2 block 51 | EBI2 conf inactive | EBI2 agonist inactive | bGal cs inactive
CCCOc1cccc(-c2cc(C(=O)N/N=C/c3ccccn3)c3ccccc3n2)c1	EBI2 block 48 | EBI2 conf 61 | EBI2 agonist inactive | bGal cs inactive
Cc1cc(C)c(S(=O)(=O)N2CCN(C(=O)c3cc4ccccc4o3)CC2)c(C)c1	EBI2 block 90 | EBI2 conf 83 | EBI2 agonist inactive | bGal cs inactive
COC(=O)c1cc(S(=O)(=O)N2CCC(c3cc(OC)ccc3OC)C2)c[nH]1 (centres undefined)	none
COC(=O)c1ccc2nc(C3CCCCC3)c(Cc3ccccc3)n2c1	EBI2 block 51 (no result: NR3A LBD binder) | EBI2 conf 65 | EBI2 agonist inactive | bGal cs inactive
C=CCNC(=O)COC(=O)c1cc(S(=O)(=O)N2CCCCC2)ccc1Cl	none
Cc1ccc(SCC2(O)CCN(C(=O)c3ccc(Cl)cc3)CC2)cc1	EBI2 block 47 | EBI2 conf inactive | EBI2 agonist inactive | bGal cs inactive
